In ChEMBL document CHEMBL1125894, “Dual-action cephalosporins: cephalosporin 3'-quaternary ammonium quinolones” (1991) one finds Concentration, MIC and ED50 data, which are given here for 1 compound.

Assay [1] has as its system Escherichia coli. Put plainly: Concentration required for 90% inhibition against 60 kDa penicillin-binding protein 3 binding using [14C]-Pen G as the radioligand. The gist of the method: (§1)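 Solubilized membranes from sonicated E. coli DC-0 were used. PBP binding was measured as inhibition of [14C]penicillin G binding to each PBP.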
Assay [2] relates to Enterobacter cloacae. Put plainly: In vitro antibacterial activity against Enterobacter cloacae 5699. In kind it is functional. The procedure, abridged:
(§2)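 Serial 2-fold dilutions in the NCCLS broth microdilution method for aerobic nonfastidious organisms, with an 18-h incubation. The value is reported as the minimum inhibitory concentration (MIC).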

Assay [3] deals with Klebsiella pneumoniae. Kind of assay: In vitro antibacterial activity against Klebsiella pneumoniae A. In kind it is functional. The gist of the method:
as §2

For assay [4], the system named is Enterobacter cloacae. Put plainly: In vivo activity in murine against Enterobacter cloacae 5699 infection after sc administration. In kind it is functional. The procedure, abridged:
(§3)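 Mouse protection test in CD1 Swiss albino mice (18–20 g). Mice were infected intraperitoneally with 0.5 mL of a diluted bacterial suspension, then treated within 5 min with one 1.0 mL subcutaneous dose at the dorsal base of the neck. Doses ranged from 0.05 to 250 mg/kg, with six mice per group. ED50 was calculated by the Reed–Muench method.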

For assay [5], the system named is Streptococcus pyogenes. Put plainly: In vitro antibacterial activity against Streptococcus pyogenes 4. In kind it is functional. The procedure, abridged:
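Broth macrodilution with serial 2-fold dilutions in cation-supplemented Mueller-Hinton broth containing 10% goat serum. The value is reported as the MIC.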

The subject of assay [6] is Escherichia coli. Put plainly: In vitro antibacterial activity against Escherichia coli 257. Type of assay: functional. The procedure, abridged:
as §2

The subject of assay [7] is Pseudomonas aeruginosa. Put plainly: In vivo activity in murine against Pseudomonas aeruginosa 5712 infection after sc administration. Type of assay: functional. Particulars: Pseudomonas aeruginosa, sc; read-out: ED50. The gist of the method: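 Mouse protection test in CD1 Swiss albino mice (18–20 g) infected intraperitoneally with 0.5 mL of diluted P. aeruginosa suspension. Mice received 1.0 mL subcutaneously at the neck base within 5 min of infection and a second treatment 3 h after infection. Doses ranged from 0.05 to 250 mg/kg, with six mice per group. ED50 was calculated by the Reed–Muench method.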

Assay [8] relates to Escherichia coli. Kind of assay: Antibacterial activity against Escherichia coli DC-O. In kind it is functional. The procedure, abridged:
as §2

Assay [9] has as its target T1, Penicillin-binding protein 1B (Escherichia coli K-12) (UniProt P02919).
T1 sequence (whole entry): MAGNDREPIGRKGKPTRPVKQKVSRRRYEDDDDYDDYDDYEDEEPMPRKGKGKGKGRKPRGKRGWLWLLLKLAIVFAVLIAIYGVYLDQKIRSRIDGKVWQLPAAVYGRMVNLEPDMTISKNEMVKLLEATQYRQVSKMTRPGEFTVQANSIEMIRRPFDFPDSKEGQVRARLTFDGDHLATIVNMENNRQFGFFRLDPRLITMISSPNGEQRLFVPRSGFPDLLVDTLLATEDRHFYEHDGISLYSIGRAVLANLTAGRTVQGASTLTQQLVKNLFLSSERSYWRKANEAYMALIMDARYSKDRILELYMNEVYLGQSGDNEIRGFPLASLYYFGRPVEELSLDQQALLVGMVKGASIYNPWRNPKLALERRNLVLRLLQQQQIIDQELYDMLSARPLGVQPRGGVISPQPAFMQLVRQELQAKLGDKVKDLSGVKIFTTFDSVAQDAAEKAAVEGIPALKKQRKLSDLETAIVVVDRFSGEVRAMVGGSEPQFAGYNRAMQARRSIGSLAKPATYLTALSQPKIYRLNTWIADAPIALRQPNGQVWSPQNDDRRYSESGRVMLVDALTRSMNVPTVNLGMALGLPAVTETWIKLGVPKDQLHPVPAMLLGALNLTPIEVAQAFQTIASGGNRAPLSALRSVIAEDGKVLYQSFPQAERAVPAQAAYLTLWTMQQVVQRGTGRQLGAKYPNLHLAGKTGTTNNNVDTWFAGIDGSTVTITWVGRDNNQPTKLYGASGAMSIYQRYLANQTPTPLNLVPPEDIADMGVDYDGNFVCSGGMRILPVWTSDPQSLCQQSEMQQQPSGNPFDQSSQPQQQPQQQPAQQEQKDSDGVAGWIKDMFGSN
Put plainly: Concentration required for 90% inhibition against 90 kDa penicillin-binding protein 1b binding using [14C]-Pen G as the radioligand. The gist of the method:
as §1

The test system of assay [10] is Staphylococcus aureus. Kind of assay: In vitro antibacterial activity against Staphylococcus aureus Smith(MS). In kind it is functional. The procedure, abridged: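 Staphylococci were tested by the standard agar dilution procedure using serial 2-fold dilutions of agent. The value is reported as the MIC.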
In assay [11] the target is T2, Penicillin-binding protein 1A (Escherichia coli K-12) (UniProt P02918).
T2 sequence (whole entry): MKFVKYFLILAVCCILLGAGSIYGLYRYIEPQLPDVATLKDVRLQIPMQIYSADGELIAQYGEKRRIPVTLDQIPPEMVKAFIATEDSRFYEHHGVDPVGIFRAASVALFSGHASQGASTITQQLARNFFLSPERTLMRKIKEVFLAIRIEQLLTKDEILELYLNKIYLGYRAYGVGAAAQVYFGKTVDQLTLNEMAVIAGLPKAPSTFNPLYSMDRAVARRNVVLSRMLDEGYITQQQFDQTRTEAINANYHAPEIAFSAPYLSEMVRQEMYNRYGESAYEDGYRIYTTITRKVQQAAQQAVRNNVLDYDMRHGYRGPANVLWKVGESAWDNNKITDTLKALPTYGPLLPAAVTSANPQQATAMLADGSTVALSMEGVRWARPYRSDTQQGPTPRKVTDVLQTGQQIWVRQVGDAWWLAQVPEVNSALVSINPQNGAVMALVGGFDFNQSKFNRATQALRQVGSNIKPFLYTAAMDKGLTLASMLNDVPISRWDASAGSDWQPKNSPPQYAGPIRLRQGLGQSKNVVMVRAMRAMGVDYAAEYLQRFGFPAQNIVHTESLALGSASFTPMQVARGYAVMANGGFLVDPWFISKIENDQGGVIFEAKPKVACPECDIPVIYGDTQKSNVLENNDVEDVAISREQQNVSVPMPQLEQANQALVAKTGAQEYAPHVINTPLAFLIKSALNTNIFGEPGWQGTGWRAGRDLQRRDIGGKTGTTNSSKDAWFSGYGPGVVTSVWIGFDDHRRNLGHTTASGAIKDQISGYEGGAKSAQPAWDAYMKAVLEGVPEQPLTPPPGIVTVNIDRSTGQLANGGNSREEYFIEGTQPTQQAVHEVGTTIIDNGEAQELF
Kind of assay: Concentration required for 90% inhibition against 90 kDa penicillin-binding protein 1a binding using [14C]-Pen G as the radioligand. The gist of the method: as §1

In assay [12] the test system is Serratia marcescens. Kind of assay: In vitro antibacterial activity against Serratia marcescens SM. Type of assay: functional. The gist of the method: as §2
Assay [13] has as its system Citrobacter freundii. Put plainly: In vitro antibacterial activity against Citrobacter freundii BS 16. Type of assay: functional. The procedure, abridged: as §2
Assay [14] has as its system Staphylococcus aureus. Kind of assay: In vivo activity in murine against Staphylococcus aureus Smith (MS) infection after sc administration. Type of assay: functional. The procedure, abridged: as §3
The test system of assay [15] is Streptococcus pneumoniae. Put plainly: In vivo activity in murine against Streptococcus pneumoniae 6301 infection after sc administration. In kind it is functional. The procedure, abridged:
as §3

The test system of assay [16] is Escherichia coli. Kind of assay: In vivo activity in murine against Escherichia coli 257 infection after sc administration. Type of assay: functional. The settings on record: Escherichia coli, sc; read-out: ED50. The gist of the method:
as §3

Assay [17] has as its system Pseudomonas aeruginosa. Kind of assay: In vitro antibacterial activity against Pseudomonas aeruginosa 5712. Type of assay: functional. The gist of the method:
as §2

In brackets after ≈: the same amount, converted by molar mass. Where only a bound is given, the exact number is not on record here.

In the case of `CC(C)(O/N=C(\C(=O)N[C@@H]1C(=O)N2C(C(=O)[O-])=C(C[N+]3(C)CCN(c4c(F)cc5c(=O)c(C(=O)O)cn(CCF)c5c4F)CC3)CS[C@H]12)c1csc(N)n1)C(=O)O`, the figures for the Concentration in assay [1], in assay [9] and in assay [11] were 0.1 µg/mL, 30 µg/mL and 2 µg/mL, respectively. For the same compound, the MIC (usually the lowest concentration found to suppress growth) amounted to 0.25 µg/mL (≈ 0.299 µM) in assay [2]; 0.25 µg/mL (≈ 0.299 µM) in assay [3]; 0.5 µg/mL (≈ 0.597 µM) in assay [5]; 0.25 µg/mL (≈ 0.299 µM) in assay [6]; 0.2 µg/mL (≈ 0.239 µM) in assay [8]; 16 µg/mL (≈ 19.1 µM) in assay [10]. In addition, the minimum inhibitory concentration (MIC) was found to be 1 µg/mL (≈ 1.19 µM) in assay [12], 2 µg/mL (≈ 2.39 µM) in [13] and 16 µg/mL (≈ 19.1 µM) in [17]. Moreover, the ED50 (usually the midpoint of the dose-response relation) was under 5 mg/kg in [4]; over 250 mg/kg in assay [7]; 2.6 mg/kg in [14]; 8 mg/kg in [15]; 0.28 mg/kg in assay [16].
